# Assay results: ChEMBL document CHEMBL4359902, “Development of novel chromeno[4,3-c]pyrazol-4(2H)-one derivates bearing sulfonylpiperazine as antitumor inhibitors targeting PI3Kα” (Eur J Med Chem, 2019)
# Key:
# HCT-116 = experiment: Antiproliferative activity against human HCT116 cells assessed as reduction in cell viability after 48 hrs by MTT assay; assay type: functional, cell-based; conditions: HCT-116, 48 h
# A549 = experiment: Antiproliferative activity against human A549 cells assessed as reduction in cell viability after 48 hrs by MTT assay; assay type: functional, cell-based; conditions: A549, 48 h
# HL-60 = experiment: Antiproliferative activity against human HL60 cells assessed as reduction in cell viability after 48 hrs by MTT assay; assay type: functional, cell-based; conditions: HL-60, 48 h
# Huh-7 = experiment: Antiproliferative activity against human HuH7 cells assessed as reduction in cell viability after 48 hrs by MTT assay; assay type: functional, cell-based; conditions: Huh-7, 48 h
# [1] = Cytotoxicity against human 293T cells; assay type: cell-based; conditions: HEK-293T cells
# [2] = target: Phosphatidylinositol 4,5-bisphosphate 3-kinase catalytic subunit beta isoform (Homo sapiens, UniProt P42338); experiment: Inhibition of PI3Kbeta (unknown origin) using diC8-PI(4,5)P2 as substrate incubated for 3 hrs in presence of ATP by fluorescence polarization assay
# Phosphatidylinositol 4,5-bisphosphate 3-kinase catalytic subunit beta isoform, sequence (P42338 whole entry, canonical isoform): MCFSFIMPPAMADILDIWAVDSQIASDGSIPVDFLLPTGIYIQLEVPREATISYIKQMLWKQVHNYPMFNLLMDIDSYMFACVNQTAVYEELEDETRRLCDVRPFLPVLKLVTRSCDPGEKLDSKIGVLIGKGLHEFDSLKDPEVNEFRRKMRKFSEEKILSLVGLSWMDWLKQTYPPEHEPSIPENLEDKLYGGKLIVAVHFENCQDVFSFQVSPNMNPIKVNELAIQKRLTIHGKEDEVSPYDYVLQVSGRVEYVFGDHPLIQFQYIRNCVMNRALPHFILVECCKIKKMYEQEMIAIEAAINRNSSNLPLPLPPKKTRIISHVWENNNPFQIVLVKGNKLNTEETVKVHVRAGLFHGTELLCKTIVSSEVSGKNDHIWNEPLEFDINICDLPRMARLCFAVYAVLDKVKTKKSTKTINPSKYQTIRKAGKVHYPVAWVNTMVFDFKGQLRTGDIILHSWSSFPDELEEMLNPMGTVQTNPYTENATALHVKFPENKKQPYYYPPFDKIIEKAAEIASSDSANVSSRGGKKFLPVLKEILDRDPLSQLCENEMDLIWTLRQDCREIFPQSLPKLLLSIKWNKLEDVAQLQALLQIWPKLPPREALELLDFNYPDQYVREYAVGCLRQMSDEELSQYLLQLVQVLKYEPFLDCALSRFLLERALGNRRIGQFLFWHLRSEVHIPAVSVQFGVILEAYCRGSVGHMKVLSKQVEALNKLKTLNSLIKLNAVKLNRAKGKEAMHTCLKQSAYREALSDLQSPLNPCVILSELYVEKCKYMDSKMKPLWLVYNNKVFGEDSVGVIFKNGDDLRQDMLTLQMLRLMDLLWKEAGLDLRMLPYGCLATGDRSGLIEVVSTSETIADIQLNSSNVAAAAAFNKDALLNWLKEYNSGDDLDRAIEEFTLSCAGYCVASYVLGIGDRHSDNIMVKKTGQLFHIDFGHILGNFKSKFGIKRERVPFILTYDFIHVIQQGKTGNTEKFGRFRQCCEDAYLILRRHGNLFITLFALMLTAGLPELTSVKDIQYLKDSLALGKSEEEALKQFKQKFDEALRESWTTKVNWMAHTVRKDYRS
# Outline: (§1)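 Fluorescence polarization competition assay, 10 μL reactions at pH 7: 2.5 mM MgCl₂, 5 mM HEPES, ATP, 10 mM DTT, 50 ng PI3K isoform, diC8-PI(4,5)P2 substrate. After 3 h at room temperature, reactions were chelator-quenched. Phosphoinositide binding protein and fluorophore-labelled tracer were added, then 1 h dark equilibration and polarization read.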
# [3] = target: Phosphatidylinositol 4,5-bisphosphate 3-kinase catalytic subunit alpha isoform (Homo sapiens, UniProt P42336); experiment: Inhibition of PI3Kalpha (unknown origin) using diC8-PI(4,5)P2 as substrate incubated for 3 hrs in presence of ATP by fluorescence polarization assay; outline: as §1
# Phosphatidylinositol 4,5-bisphosphate 3-kinase catalytic subunit alpha isoform, sequence (P42336 whole entry, canonical isoform): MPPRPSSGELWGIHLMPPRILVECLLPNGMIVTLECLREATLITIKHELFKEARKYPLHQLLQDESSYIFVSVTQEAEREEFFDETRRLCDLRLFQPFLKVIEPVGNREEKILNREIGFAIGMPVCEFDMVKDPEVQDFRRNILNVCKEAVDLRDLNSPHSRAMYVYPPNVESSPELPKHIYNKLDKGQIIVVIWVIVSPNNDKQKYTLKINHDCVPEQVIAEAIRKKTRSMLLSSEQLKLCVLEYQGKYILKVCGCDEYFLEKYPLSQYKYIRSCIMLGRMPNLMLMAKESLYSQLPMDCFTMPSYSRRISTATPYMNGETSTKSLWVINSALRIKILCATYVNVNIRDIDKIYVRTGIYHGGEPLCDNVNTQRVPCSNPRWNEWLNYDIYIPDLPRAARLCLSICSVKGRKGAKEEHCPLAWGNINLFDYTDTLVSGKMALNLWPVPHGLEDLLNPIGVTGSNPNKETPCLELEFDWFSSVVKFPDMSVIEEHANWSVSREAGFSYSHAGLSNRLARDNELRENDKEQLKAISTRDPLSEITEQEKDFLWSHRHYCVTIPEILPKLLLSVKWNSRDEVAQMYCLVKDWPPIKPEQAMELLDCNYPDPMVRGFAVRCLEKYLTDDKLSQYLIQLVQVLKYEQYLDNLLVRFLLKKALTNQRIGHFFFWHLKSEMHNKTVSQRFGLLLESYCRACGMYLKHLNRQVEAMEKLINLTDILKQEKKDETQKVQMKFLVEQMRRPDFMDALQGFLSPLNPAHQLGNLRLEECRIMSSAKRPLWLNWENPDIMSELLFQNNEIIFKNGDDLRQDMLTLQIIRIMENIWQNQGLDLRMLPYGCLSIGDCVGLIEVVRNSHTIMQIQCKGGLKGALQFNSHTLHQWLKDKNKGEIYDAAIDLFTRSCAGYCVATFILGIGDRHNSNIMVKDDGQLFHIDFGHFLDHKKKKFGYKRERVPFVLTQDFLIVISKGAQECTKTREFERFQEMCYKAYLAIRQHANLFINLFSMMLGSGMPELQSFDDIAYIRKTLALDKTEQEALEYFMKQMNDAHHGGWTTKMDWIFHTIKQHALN
# [4] = target: Serine/threonine-protein kinase mTOR (Homo sapiens, UniProt P42345); experiment: Inhibition of mTOR (unknown origin)
# [5] = target: T1, Phosphatidylinositol 4,5-bisphosphate 3-kinase catalytic subunit delta isoform (Homo sapiens, UniProt O00329); experiment: Inhibition of PI3Kdelta (unknown origin) using diC8-PI(4,5)P2 as substrate incubated for 3 hrs in presence of ATP by fluorescence polarization assay; outline: as §1
# T1 sequence (O00329 whole entry): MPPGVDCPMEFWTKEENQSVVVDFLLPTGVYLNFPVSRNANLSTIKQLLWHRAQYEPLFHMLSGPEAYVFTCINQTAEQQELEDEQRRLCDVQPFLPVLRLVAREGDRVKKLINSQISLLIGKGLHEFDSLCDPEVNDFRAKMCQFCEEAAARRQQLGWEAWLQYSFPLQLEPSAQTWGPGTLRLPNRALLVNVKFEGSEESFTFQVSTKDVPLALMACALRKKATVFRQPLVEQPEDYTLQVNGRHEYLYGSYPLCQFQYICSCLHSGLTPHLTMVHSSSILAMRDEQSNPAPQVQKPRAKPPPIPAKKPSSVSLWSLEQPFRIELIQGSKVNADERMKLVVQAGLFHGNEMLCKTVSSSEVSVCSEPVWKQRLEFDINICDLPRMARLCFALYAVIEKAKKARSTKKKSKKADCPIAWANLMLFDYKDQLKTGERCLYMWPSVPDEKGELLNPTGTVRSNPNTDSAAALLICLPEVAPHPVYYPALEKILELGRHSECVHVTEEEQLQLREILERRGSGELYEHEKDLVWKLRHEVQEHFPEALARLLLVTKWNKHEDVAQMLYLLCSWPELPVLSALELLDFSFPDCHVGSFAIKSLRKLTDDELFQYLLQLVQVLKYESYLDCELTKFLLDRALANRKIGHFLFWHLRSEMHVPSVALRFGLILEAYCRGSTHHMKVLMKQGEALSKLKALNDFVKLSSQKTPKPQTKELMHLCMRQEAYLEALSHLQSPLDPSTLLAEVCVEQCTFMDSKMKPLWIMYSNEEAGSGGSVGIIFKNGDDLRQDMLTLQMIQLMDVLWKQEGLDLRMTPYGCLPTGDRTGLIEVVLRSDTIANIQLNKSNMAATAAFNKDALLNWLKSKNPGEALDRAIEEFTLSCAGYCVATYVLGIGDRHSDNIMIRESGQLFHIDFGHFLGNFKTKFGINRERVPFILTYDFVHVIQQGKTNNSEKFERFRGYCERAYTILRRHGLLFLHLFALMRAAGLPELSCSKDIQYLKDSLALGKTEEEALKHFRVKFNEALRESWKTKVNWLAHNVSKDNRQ
# [6] = target: Phosphatidylinositol 4,5-bisphosphate 3-kinase catalytic subunit gamma isoform (Homo sapiens, UniProt P48736); experiment: Inhibition of PI3Kgamma (unknown origin) using diC8-PI(4,5)P2 as substrate incubated for 3 hrs in presence of ATP by fluorescence polarization assay; outline: as §1
# Phosphatidylinositol 4,5-bisphosphate 3-kinase catalytic subunit gamma isoform, sequence (P48736 whole entry, canonical isoform): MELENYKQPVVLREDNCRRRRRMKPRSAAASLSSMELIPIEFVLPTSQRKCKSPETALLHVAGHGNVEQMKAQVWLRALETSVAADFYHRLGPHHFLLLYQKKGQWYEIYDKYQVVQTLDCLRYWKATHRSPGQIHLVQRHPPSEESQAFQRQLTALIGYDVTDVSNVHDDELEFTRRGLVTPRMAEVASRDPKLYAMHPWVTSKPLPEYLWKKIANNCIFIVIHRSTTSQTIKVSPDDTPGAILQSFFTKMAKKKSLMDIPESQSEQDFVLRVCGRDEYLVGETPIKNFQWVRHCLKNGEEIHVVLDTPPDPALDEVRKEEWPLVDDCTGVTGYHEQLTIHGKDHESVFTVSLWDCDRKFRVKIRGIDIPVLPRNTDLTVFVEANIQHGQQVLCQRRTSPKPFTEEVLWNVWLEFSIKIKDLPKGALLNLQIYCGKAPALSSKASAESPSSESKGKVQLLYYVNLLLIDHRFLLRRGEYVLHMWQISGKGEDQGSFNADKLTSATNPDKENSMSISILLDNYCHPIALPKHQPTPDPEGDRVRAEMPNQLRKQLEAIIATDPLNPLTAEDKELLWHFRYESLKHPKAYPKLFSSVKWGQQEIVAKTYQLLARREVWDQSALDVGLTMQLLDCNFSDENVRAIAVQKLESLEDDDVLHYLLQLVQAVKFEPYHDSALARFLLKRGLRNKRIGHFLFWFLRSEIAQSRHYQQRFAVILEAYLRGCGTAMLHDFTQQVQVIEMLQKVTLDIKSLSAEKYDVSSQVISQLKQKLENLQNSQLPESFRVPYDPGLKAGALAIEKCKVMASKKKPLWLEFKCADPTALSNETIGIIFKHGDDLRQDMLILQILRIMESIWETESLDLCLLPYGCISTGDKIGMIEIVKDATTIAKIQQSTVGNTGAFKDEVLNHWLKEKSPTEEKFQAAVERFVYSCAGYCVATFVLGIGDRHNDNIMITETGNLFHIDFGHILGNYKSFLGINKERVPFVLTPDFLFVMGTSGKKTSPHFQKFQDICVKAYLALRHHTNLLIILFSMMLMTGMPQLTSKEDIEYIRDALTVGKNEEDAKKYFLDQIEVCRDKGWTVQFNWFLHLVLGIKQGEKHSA
Compound,IC50 (HCT-116) [µM],IC50 (A549) [µM],IC50 (HL-60) [µM],IC50 (Huh-7) [µM],IC50 [2] [µM],IC50 [3] [µM],IC50 [4] [µM],IC50 [5] [µM],IC50 [6] [µM],CC50 [1] [µM]
O=c1oc2ccccc2c2nn(CN3CCN(S(=O)(=O)C4CC4)CC3)cc12,69.3,82,71.4,79,,,,,,
CCCCS(=O)(=O)N1CCN(Cn2cc3c(=O)oc4ccccc4c3n2)CC1,87.9,> 100,> 100,> 100,,,,,,
CCCS(=O)(=O)N1CCN(Cn2cc3c(=O)oc4ccccc4c3n2)CC1,57.6,79.7,89.4,87.6,,,,,,
O=c1oc2ccccc2c2nn(CN3CCN(S(=O)(=O)C(F)(F)F)CC3)cc12,> 100,> 100,> 100,> 100,,,,,,
O=c1oc2ccccc2c2nn(CN3CCN(S(=O)(=O)CCCl)CC3)cc12,45.8,68.7,78.6,62.9,,,,,,
CC(C)c1cc(C(C)C)c(S(=O)(=O)N2CCN(Cn3cc4c(=O)oc5ccccc5c4n3)CC2)c(C(C)C)c1,0.08,0.09,0.09,0.14,0.21,0.042,> 10,0.42,0.11,332
O=c1oc2ccccc2c2nn(CN3CCN(S(=O)(=O)CCCCl)CC3)cc12,38,52.1,55.1,48.5,,,,,,
Cc1cc(C)c(S(=O)(=O)N2CCN(Cn3cc4c(=O)oc5ccccc5c4n3)CC2)c(C)c1,0.09,0.11,0.11,0.3,0.41,0.12,7.44,0.23,0.14,354
Cn1c(=O)n(-c2ccc(C(C)(C)C#N)cc2)c2c3cc(-c4cnc5ccccc5c4)ccc3ncc21 [DACTOLISIB],0.24,0.38,0.91,0.53,,,,,,

# Continued, in another order:
IC50 (HCT-116) [µM],IC50 (A549) [µM],IC50 (HL-60) [µM],IC50 (Huh-7) [µM],IC50 [2] [µM],IC50 [3] [µM],IC50 [4] [µM],IC50 [5] [µM],IC50 [6] [µM],Compound,CC50 [1] [µM]
> 100,> 100,> 100,> 100,,,,,,CCS(=O)(=O)N1CCN(Cn2cc3c(=O)oc4ccccc4c3n2)CC1,
0.84,1.15,1.1,2.34,5.75,3.84,8.12,7.51,2.3,O=c1oc2ccccc2c2nn(CN3CCN(S(=O)(=O)c4ccc(C(F)(F)F)cc4)CC3)cc12,335
7.53,13.9,22.1,11.3,,,,,,O=c1oc2ccccc2c2nn(CN3CCN(S(=O)(=O)c4ccccc4)CC3)cc12,
0.47,0.74,0.84,0.9,2.65,0.95,> 10,0.75,1.32,CC(C)(C)c1ccc(S(=O)(=O)N2CCN(Cn3cc4c(=O)oc5ccccc5c4n3)CC2)cc1,231
4.87,7.66,8.23,7.92,9.14,> 10,8.37,6.15,8.42,O=c1oc2ccccc2c2nn(CN3CCN(S(=O)(=O)c4ccccc4[N+](=O)[O-])CC3)cc12,372
1.29,3.67,2.01,3.65,> 10,6.18,> 10,> 10,9.34,O=c1oc2ccccc2c2nn(CN3CCN(S(=O)(=O)c4cccc([N+](=O)[O-])c4)CC3)cc12,412
11.1,21.5,16.9,28.5,,,,,,Cc1ccc(S(=O)(=O)N2CCN(Cn3cc4c(=O)oc5ccccc5c4n3)CC2)cc1,
12.1,27.4,24.5,34,,,,,,COc1ccc(S(=O)(=O)N2CCN(Cn3cc4c(=O)oc5ccccc5c4n3)CC2)cc1,
0.81,1.21,0.64,1.61,2.19,1.55,> 10,4.72,2.65,O=c1oc2ccccc2c2nn(CN3CCN(S(=O)(=O)c4ccc(Cl)cc4)CC3)cc12,278
1.89,3.09,4.78,5.08,9.71,8.3,> 10,9.31,> 10,O=c1oc2ccccc2c2nn(CN3CCN(S(=O)(=O)c4ccc(Br)cc4)CC3)cc12,387
> 100,> 100,> 100,97.1,,,,,,CS(=O)(=O)N1CCN(Cn2cc3c(=O)oc4ccccc4c3n2)CC1,
0.13,0.48,0.22,0.66,0.85,0.3,> 10,1.42,0.81,Cc1ccc(C)c(S(=O)(=O)N2CCN(Cn3cc4c(=O)oc5ccccc5c4n3)CC2)c1,397
